Article PMC11734723 (Science Advances, 2025)

Tests used:
endogenous SOCE = test: Endogenous SOCE; format: cell-based; conditions: read-out: IC50 of endogenous SOCE
Outline: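 Store-operated entry by Fura2 imaging. Cells were loaded with Fura2-AM (2 µM, 30 min, RT) and de-esterified 30 min. They were then exposed 10 min to thapsigargin (2 µM) plus varying test compound concentrations in nominally Ca²⁺-free Hepes buffer (pH 7.2). After a stable baseline, 1 mM Ca²⁺ was added and entry was followed as the 340/380 nm ratio.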

TRPC4 = molecular target: T1, TRPC4 (Mus musculus, UniProt Q9QUQ5); test: Carbachol-induced Sr2+ entry in TRPC4-overexpressing HEK293 cells; format: cell-based; conditions: read-out: IC50 of Cch-induced Sr2+ entry; Cch 100 nM, Sr2+ 3 mM
T1 sequence (Q9QUQ5 1-890 isoform Q9QUQ5-2): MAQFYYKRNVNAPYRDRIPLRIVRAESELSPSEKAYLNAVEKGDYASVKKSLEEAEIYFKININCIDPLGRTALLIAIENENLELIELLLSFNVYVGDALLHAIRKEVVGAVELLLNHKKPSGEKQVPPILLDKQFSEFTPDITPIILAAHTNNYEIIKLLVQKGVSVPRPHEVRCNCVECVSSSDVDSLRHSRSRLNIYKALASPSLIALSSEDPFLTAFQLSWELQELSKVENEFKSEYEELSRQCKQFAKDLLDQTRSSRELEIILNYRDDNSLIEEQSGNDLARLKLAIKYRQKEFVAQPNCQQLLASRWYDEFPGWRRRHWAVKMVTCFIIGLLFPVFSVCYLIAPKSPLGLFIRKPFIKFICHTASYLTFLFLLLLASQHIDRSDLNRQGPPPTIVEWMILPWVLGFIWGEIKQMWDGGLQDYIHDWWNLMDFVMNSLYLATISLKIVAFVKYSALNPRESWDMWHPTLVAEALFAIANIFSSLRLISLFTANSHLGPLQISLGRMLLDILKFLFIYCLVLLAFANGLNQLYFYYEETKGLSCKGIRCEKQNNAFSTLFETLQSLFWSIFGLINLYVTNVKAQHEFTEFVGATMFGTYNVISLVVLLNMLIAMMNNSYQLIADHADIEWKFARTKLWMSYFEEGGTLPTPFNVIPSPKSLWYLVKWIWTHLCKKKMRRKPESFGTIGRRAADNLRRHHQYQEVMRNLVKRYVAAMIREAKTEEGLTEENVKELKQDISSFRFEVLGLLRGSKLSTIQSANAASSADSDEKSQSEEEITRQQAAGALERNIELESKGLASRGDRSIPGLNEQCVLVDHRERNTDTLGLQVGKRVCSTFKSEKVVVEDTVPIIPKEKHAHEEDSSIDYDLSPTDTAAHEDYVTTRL
Outline: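 HEK293 cells were electroporated with GFP-tagged TRPC4, TRPC5 or TRPC7, plated after 24 h and cultured 48 h under selection; only high-GFP cells were analysed. Coverslip cells were loaded with Fura2 (2 µM) and treated with carbachol (100 nM) plus test compound (0 to 100 µM). Entry was measured after adding Sr²⁺ (3 mM), read as the 340/380 ratio; n = 3 to 5.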

[1] = test system: Cch-induced ER Ca2+ release; test: Carbachol-induced ER Ca2+ release in TRPC-overexpressing HEK293 cells; format: cell-based; conditions: ELP-004 1 nM to 100 μM
mouse TRPC4β = molecular target: T2, mouse TRPC4β (Mus musculus, UniProt Q9QUQ5); test: Whole-cell patch clamp of Englerin A-induced TRPC4 currents in HEK293 cells; format: cell-based; conditions: for decrease of EA-induced TRPC4 current 45 s after the peak: EA 30 nM
T2 sequence (Q9QUQ5 1-890 isoform Q9QUQ5-2): T1 sequence (Q9QUQ5 1-890 isoform Q9QUQ5-2)
Outline: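 Whole-cell recordings were made from HEK293 cells transiently expressing mouse TRPC4β, using ramps from −100 to +100 mV (200 ms, every 5 s; holding 0 mV). Pipette: CsCl with BAPTA (free Ca²⁺ 400 nM), pH 7.2; bath pH 7.4. After ~30 s in nominally Ca²⁺-free bath, Englerin A (30 nM) was applied. About 10 s after peak, Englerin A plus test compound (10, 30, 100 or 1000 nM) was perfused for ~90–100 s. Currents were read at ±100 mV.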

[2] = test system: NFATc1 nuclear translocation; test: NFATc1 nuclear translocation; format: cell-based, mouse; conditions: ELP-004 100 nM
Outline: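 Murine BMSMC cultures were sampled at 24 h and on days 7, 14 and 21. Cells were fixed in 3.7% PFA (10 min, RT), antigen-retrieved in tris/urea (pH 9.5, 95°C, 10 min), permeabilised in 0.2% Tween 20 and blocked in 1% BSA plus glycine. Anti-NFATc1 (clone 7A6, 200 ng/ml) was applied overnight at 4°C, then Alexa Fluor 488 secondary (2 µg/ml, 1 h) with 7-AAD counterstain. Nuclear colocalisation was assessed by confocal microscopy.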

murine BMSMCs = test: qPCR of osteoclast markers in murine BMSMC-derived osteoclasts; format: cell-based, mouse
Outline: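 Murine osteoclasts were cultured in mCSF (50 ng/ml) with RANKL (1 or 100 ng/ml) and, where indicated, LTB4 (50 nM) or TNFα (2 ng/ml) and test compound (100 nM), for up to 14 days. Cells were pelleted and RNA was extracted. Then 250 ng RNA was DNase-treated (ezDNase) and reverse-transcribed with Superscript IV for qPCR.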

[3] = test system: TRPC4^−/− and TRPC(1–7)^−/− BMSMCs; test: Osteoclastogenesis from TRPC4−/− and TRPC; format: cell-based, mouse
Outline: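 Myeloid cells from bone marrow and spleen of TRPC4−/− and TRPC(1–7)−/− mice were cultured in αMEM, 10% FBS and mCSF (50 ng/ml). RANKL (1 or 100 ng/ml) was added at 24 h, and TNFα (2 ng/ml) and test compound (100 nM) 2–3 days later as indicated. Cultures ran 14–21 days with feeding every 3–5 days before TRAP, Ca²⁺ and pit read-outs.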

## CCC(=O)N(C)c1ccc(Cl)c(Cl)c1 [ELP-004]
Endogenous SOCE
  IC50: 100 µM
TRPC4
  IC50: 0.172 µM
[1]
  effect on Cch-induced ER Ca2+ release: no effect
Mouse TRPC4β; 10 nM ELP-004, +100 mV
  decrease of EA-induced TRPC4 current 45 s after the peak: 37%
Mouse TRPC4β; 10 nM ELP-004, −100 mV
  decrease of EA-induced TRPC4 current 45 s after the peak: 58%
Mouse TRPC4β; 1 μM ELP-004
  inhibition of EA-induced TRPC4 currents: lost its inhibitory action
Mouse TRPC4β; 30 and 100 nM ELP-004 versus 10 nM
  inhibition of EA-induced TRPC4 currents at higher concentrations: did not show stronger inhibitory effects
[2]; BMSMC-derived macrophages (mCSF only)
  changes in NFAT localization: No significant changes
[2]; LTB4/RANKL
  effect on NFAT nuclear localization: blocked
[2]; RANKL-induced (100 ng/ml)
  effect on NFAT translocation: no effect
[2]; TNFα/RANKL
  effect on NFAT nuclear localization: blocked
[2]; low RANKL alone (1 ng/ml)
  changes in NFAT localization: No significant changes
Murine BMSMCs; LTB4/RANKL, ELP-004 100 nM
  changes in LTB4-induced expression of other osteoclast markers: no significant changes
  effect on LTB4-induced increase in DC-STAMP expression: no effect
  effect on LTB4-induced increase in OC-STAMP expression: no effect
Murine BMSMCs; RANKL (100 ng/ml), ELP-004 100 nM
  changes in OC-STAMP mRNA expression: no significant changes
Murine BMSMCs; RANKL (100 ng/ml), day 14, ELP-004 100 nM
  effect on DC-STAMP mRNA expression: Significant inhibition
Murine BMSMCs; RANKL, day 14, ELP-004 100 nM
  effect on MMP9 expression: inhibited
Murine BMSMCs; TNFα/RANKL, ELP-004 100 nM
  effect on DC-STAMP expression: abrogated
  effect on MMP9 expression: suppressed
  effect on OC-STAMP expression: abrogated
  effect on other osteoclast markers: no other osteoclast markers
[3]; RANKL or RANKL/TNFα osteoclasts from knockout BMSMCs
  effect on intracellular Ca2+: no effect
[3]; knockout BMSMCs
  effect on TRAP expression: no effect
  effect on cell size: no effect
  effect on multinucleation: no effect
  effect on pit formation: no effect
